Measurements of several laboratories.
Target: Calcium/calmodulin-dependent protein kinase type 1D (CAMK1D, Homo sapiens, UniProt Q8IU85)

| SMILES | test | conditions | remaining binding [%] |
| --- | --- | --- | --- |
| O=C(c1ccc(Nc2ncc(Cl)c(-c3ccc(Cl)s3)n2)cc1)N1CCC(N2CCCC2)CC1 | binding, competition with immobilised ligand | 1 µM | 22 |
| Cn1nc(C(=O)NCc2ccc(C(=O)O)cc2)cc1-c1ccc2[nH]ccc2c1 | cell-free assay, competition with immobilised ligand | 0.1 µM | 95 |
| O=C(c1ccc(Nc2nccc(-c3cc4ccccc4s3)n2)cc1)N1CCC(N2CCCC2)CC1 | binding, competition with immobilised ligand | 1 µM | 31 |
| Cc1nc(C2CCN(C(=O)c3ccc(OC(F)(F)F)cc3N)CC2)c2ncc(N3CCN(C)CC3)cc2n1 | cell-free assay, competition with immobilised ligand | 1 µM | 100 |
| COc1ncc2cc3ccccc3nc2c1C#N | cell-free assay, competition with immobilised ligand | 5 µM | 98 |
| C[C@@H]1CCN(c2nccc(-c3cnn4ncccc34)n2)C1 | binding | 1 µM | 86 |
| O=C(O)[C@H]1[C@H](Cn2nnc3ccccc3c2=O)CC[C@@H]1C(=O)c1ccc(OCCC2CCOCC2)cc1 | cell-free assay, competition with immobilised ligand | 1 µM | 96 |
| O=C(Nc1c[nH]nc1C(=O)NC1CCNCC1)c1cc(F)cc(F)c1 | binding, competition with immobilised ligand | 1 µM | 100 |
| O=C(N[C@H]1CCCCC/C=C\C2C[C@@]2(C(=O)O)NC(=O)[C@@H]2C[C@@H](Oc3ccncc3)CN2C1=O)OC1CCCC1 (stereo partly shown) | cell-free assay, competition with immobilised ligand | 1 µM | 94 |
| N[C@@H]1CCN(c2nccc(-c3cnn4ncccc34)n2)C1 | binding | 1 µM | 100 |
| COc1cnc(Nc2cccc(S(N)(=O)=O)c2)nc1N1CCN(c2ccccc2)CC1 | binding, competition with immobilised ligand | 1 µM | 100 |
| CN(C)c1nccc(-c2cnc3ncccn23)n1 | binding | 1 µM | 80 |
| N#Cc1ccc(Nc2ccc3[nH]c(=O)[nH]c3c2)c(Cl)c1 | cell-free assay, competition with immobilised ligand | 1 µM | 92 |
| F[C@@H]1CCN(c2nccc(-c3cnn4ncccc34)n2)C1 | binding | 1 µM | 100 |
| C=CC(=O)N1CCC(C(=O)NCC(=O)N2CCN(c3nc(-c4cnc(N)nc4C(F)F)nc(N4CCOCC4)n3)CC2)CC1 | binding, competition with immobilised ligand | 1 µM | 100 |
| CCc1ccccc1C(=O)Nc1n[nH]c2c(C)c(F)c(C3C(C#N)=C(C)N(C)C(C)=C3C#N)cc12 | cell-free assay, competition with immobilised ligand | 1 µM | 87 |
| CN(C)c1ncc(F)c(-c2cnn3ncccc23)n1 | binding | 1 µM | 78 |
| O=C(NS(=O)(=O)c1ccc(NCC2CCOCC2)c([N+](=O)[O-])c1)c1ccc(N2CCN(Cc3ccc(C(F)(F)F)cc3-c3ccc(Cl)cc3)CC2)cc1Oc1cnc2[nH]ccc2c1 | cell-free assay, competition with immobilised ligand | 1 µM | 92 |
| COc1ccnn2ncc(-c3ccnc(N(C)C)n3)c12 | binding | 1 µM | 100 |
| O=C(NCCCN1CCOCC1)c1ccc(Nc2nccc(-c3cc4ccccc4s3)n2)cc1 | binding, competition with immobilised ligand | 1 µM | 48 |
| Cc1cnn2ncc(-c3ccnc(N(C)C)n3)c2c1 | binding | 1 µM | 100 |
| C[C@@H](c1ccc(-n2cnc3c(N)ncnc32)cc1)N1CCc2nn(C)c(Cc3ccccc3)c2C1=O | binding, competition with immobilised ligand | 0.1 µM | 95 |
